What is called IC50 is the midpoint of a concentration-inhibition curve.

This is an account of results in PMC3174326 (Journal of medicinal chemistry, 2011).

Experiment [1] has as its target JNK1 (Homo sapiens, UniProt P45983). The class given is biochemical. Particulars: for IC50: read-out: Kinase Inhibition IC50, JNK1 phosphorylation of ATF2, TR-FRET. In general terms: TR-FRET usually uses a lanthanide donor and a delayed reading to cut background.
The test system of experiment [2] is NONcNZO10/LtJ mice. Nature of the experiment: Glucose tolerance test in type 2 diabetes mouse model. Format: in vivo. Particulars: 25 mg/kg i.p. daily, 26-week-old NONcNZO10/LtJ mice, 2 g/kg D-glucose i.p. The essentials: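 Male 26-week-old NONcNZO10/LtJ mice, glucose intolerant, received test compound daily by i.p. injection alongside vehicle-treated controls. After a 16 h fast, mice were given D-glucose i.p. Blood was sampled at set time points and glucose read with a hand-held meter. Treated and vehicle groups were compared by two-way ANOVA using all measurements.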

For experiment [3], the target named is GST-JNK1 (UniProt P45983 1-427). Nature of the experiment: DELFIA.

Where a SMILES comes first, the peptide text is derived from it. The star is where a group is joined. X1 = O=C(NCCCN*)c1ccc(-c2n[nH]c3ccccc23)cc1

Chain of JNK1 (P45983 whole entry): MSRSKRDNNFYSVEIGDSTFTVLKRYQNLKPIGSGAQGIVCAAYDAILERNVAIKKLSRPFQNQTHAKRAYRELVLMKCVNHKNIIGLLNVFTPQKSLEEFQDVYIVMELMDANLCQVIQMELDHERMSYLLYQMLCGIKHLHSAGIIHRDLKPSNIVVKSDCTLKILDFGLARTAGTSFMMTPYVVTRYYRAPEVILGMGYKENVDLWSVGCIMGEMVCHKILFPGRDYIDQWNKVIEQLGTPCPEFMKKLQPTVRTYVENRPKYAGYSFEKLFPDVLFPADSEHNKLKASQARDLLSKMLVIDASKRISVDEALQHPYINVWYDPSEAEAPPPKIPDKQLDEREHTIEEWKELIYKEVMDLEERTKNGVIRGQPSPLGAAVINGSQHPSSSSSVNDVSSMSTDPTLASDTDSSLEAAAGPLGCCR
Chain of GST-JNK1 (P45983 whole entry): as above

Take `CC(C)CC(NC(=O)C(CC(N)=O)NC(=O)C(CC(C)C)NC(=O)C(NC(=O)C(NC(=O)C1CCCN1C(=O)C(N)CCCNC(=N)N)C(C)O)C(C)O)C(=O)NCC(=O)NCC(=O)NCCCNC(=O)c1ccc(-c2n[nH]c3ccccc23)cc1` (centres unmarked) [compound 9] (H-RPTTLNLGG-X1; configuration not given here): the “improvement of kinase inhibition properties compared with 20” value in experiment [1] (9 versus 20, Figure 1e) is reported as “over 100 fold”. Also, the half-maximal inhibitory concentration (IC50) in experiment [1] turned out to be 0.0007 µM.
For the molecule “Ac-tdqsrpvqpflnlttprrprpprrrqrrkkrg-OH (Ac-TDQSRPVQPFLNLTTPRRPRPPRRRQRRKKRG-OH; also: lowercase letters in name, meaning not given here) [compound 11]”, the “glucose tolerance / restoring normoglycemia” value in experiment [2] is listed as “observed shortcoming”. The IC50 in experiment [1] is above 50 µM.
The molecule Ac-RPTTLNL-OH [10 (Ac-RPTTLNL-OH)] showed an IC50 in experiment [3] of 4.5 µM.
